Hits are enriched below; roughly 2.2% of the tested compounds scored in any of these assays.
FLuc act counter – FLuc activators, initial screening, artefact control for FLuc-dependent activation tests, biochemical, ATPlite luminescence; ATPlite luciferase biochemical, 10 min; 0 = ATP-free wells, 1 = DMSO control; activation factor at 10 µM; 200,000 tested, under 10 active; Luciferin 4-monooxygenase (Photinus pyralis), P08659;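 active means luciferase activation factor, scaled between plate controls, of at least 2 with compound at 10 µM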
Target sequence (P08659 whole entry, looked up): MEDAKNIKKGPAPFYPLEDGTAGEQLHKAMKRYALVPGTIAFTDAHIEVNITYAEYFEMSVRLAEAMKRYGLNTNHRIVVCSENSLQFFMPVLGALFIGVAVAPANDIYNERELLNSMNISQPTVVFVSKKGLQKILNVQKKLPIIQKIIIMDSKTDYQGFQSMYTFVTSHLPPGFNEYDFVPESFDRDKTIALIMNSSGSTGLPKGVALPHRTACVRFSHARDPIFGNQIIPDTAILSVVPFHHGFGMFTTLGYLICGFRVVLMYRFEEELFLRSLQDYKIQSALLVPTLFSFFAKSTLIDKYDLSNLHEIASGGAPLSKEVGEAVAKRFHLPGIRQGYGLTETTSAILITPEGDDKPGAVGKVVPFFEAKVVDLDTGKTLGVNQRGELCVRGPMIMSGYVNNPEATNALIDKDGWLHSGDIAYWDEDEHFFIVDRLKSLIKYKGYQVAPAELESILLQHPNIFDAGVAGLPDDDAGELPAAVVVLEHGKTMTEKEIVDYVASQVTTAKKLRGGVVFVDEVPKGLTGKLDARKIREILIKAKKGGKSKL
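System: cell-free luciferase reagent; medium: PBS as buffer for the ATP substrate; doses: test compounds dosed from 2 mM stocks in 100% DMSO; incubation: 10 min, room temperature; measured by: luminescence from luciferase reaction; read-out: luciferase activation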
TRAIL sens C8 – viability loss with TRAIL in NB7+C8 cells, primary screen, TRAIL sensitizer project, cell-based, ATPlite luminescence; AID 624354, 2012; 360,000 compounds, 1% hits; inhibition (viability loss, TRAIL sensitization), % at 10 µM;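 active means compounds causing at least 50% loss of cell viability in the single-dose screen, relative to plate controls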
PPC-1+TRAIL kill – compounds killing PPC-1 cancer cells with TRAIL present, primary screen, TRAIL potentiator project, ATPLite luminescence, uHTS | PPC-1 cells + TRAIL, ATPLite viability luminescence | cell killing (% activity), % at 4 µM or 5 µM | 220,000 compounds, 0.41% hits | AID 1443, 2008;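 active means cell killing above 50% in the first pass at 4 µM, then a duplicate retest at 5 µM averaging 50% or more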;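 further: plate controls were cells with TRAIL plus DMSO for no effect and medium-only wells lacking cells for full effect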
FLuc inhib CS – firefly luciferase enzyme inhibitors, primary screen, artefact control for luciferase-based inhibitor screens, biochemical, luminescence, ATPLite; Luciferin 4-monooxygenase (Photinus pyralis), P08659; 10 min; inhibition, % at 10 µM; 200,000 compounds, 1.5% hits; AID 1006, 2008;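 active means inhibition above about 50% when tested at 10 µM, limit read from the data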
APP 5'UTR act – activators of APP 5'UTR luciferase reporter, primary screen, SH-SY5Y cells | SH-SY5Y APP 5'UTR luciferase reporter, luminescence; zero percent = DMSO vehicle wells | 190,000 compounds, 1% hits | activation, % at 2 µM;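 active means activation above a set limit, based on mean plus 3 SD of controls, cut at about 140% in these data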
NF-kB expr up – activators of NF-kB expression in neurons, primary screen, cell-based, HTS | human neuronal cells, NF-kB reporter expression; stronger effect = higher value | fold change at 12.5 µM | 190,000 compounds, 1.6% hits; in the data active means fold change above about 3.3
* hit, by the source's call; nt = no result shown.

SMILES | FLuc act counter | TRAIL sens C8 | PPC-1+TRAIL kill | FLuc inhib CS | APP 5'UTR act | NF-kB expr up
O=C(Nc1ccc([N+](=O)[O-])cc1)Nc1nc(-c2ccc(Cl)s2)cs1 | 1.1 | 40 | 67* | -5 | -56 | 0.79
CCC(CC)C(=O)N1c2ccc(F)cc2CCC1C (stereo unspecified) | 1.1 | -4 | 2 | -6 | 8 | 1.1
COc1ccc(NC(=O)CN(C)C(=O)c2cnc(Cl)c(Cl)c2)cc1 | nt | 3 | nt | nt | nt | nt
NN(Cc1ccccc1)C(=S)Nc1ccc(Cl)c(Cl)c1 | nt | 5 | nt | nt | nt | nt
Cn1nnc2cc(NC(=O)Nc3ccccc3F)ccc21 | nt | 33 | nt | nt | nt | nt
Oc1cc(O)cc(-c2cc3ccc(O)cc3o2)c1 | nt | 13 | nt | nt | nt | nt
CCc1ccc(-n2c(C)cc(/C=N/NC(=O)c3ccncc3)c2C)cc1 | 0.9 | 2 | 26 | 8 | 18 | 0.73
COC(=O)C1=C(C)N(Cc2ccc(OC)cc2)C(=O)C1 | 1.1 | -9 | 11 | -6 | nt | 1.1
COc1ccc(-n2ncc3c(N(C)C4CCCCC4)ncnc32)cc1 | nt | 85* | nt | nt | nt | nt
CSc1ccc(NC(=O)NN(c2ccccc2)C2CCS(=O)(=O)C2)cc1 (stereo unspecified) | nt | -17 | nt | nt | nt | nt
O=C(N/N=C/c1cccc(O)c1)c1csc2ccccc12 | 0.9 | -8 | -9 | 11 | 14 | 1.6
CC(=O)Nc1ccc(-c2csc(Nc3ncccn3)n2)cc1 | 1 | 8 | -3 | 0 | 141* | 1.4
COc1ccc(C(=O)/C=C/c2ccc(O)cc2)c(O)c1CC=C(C)C | 1.1 | 7 | -7 | -6 | -1 | 5*
O/N=C/c1ccc(OCc2ccccc2)c(Br)c1 | 0.8 | 24 | 3 | 22 | 131 | 6.7*
CCOC(=O)CCC(NC(=O)c1cncc(O)c1)C(=O)OCC (stereo unspecified) | 1.1 | 10 | 19 | -8 | 6 | 1.5
CC(=O)c1sc(NC(=O)C2COc3ccccc3O2)nc1C (stereo unspecified) | 0.4 | -11 | nt | 60* | 132 | 1.5
CCCn1c(=O)c2sccc2n2c(CCCC(=O)NCC3CCCO3)nnc12 (stereo unspecified) | nt | -19 | nt | nt | nt | nt
O=C(Nc1ccc(Nc2ccccc2)cc1)c1ccco1 | 0.7 | 25 | -1 | 28 | 94 | 4.2*
Cc1cc(S(=O)(=O)NC(C)c2nnc3ccccn23)ccc1Br (stereo unspecified) | nt | 3 | nt | nt | nt | nt
COc1ccc(NC(=O)c2cc(C3CCCCN3S(=O)(=O)Cc3ccccc3)on2)cn1 (stereo unspecified) | nt | 7 | nt | nt | nt | nt
O=C(CC(Nc1ccc(F)cc1)C(=O)O)c1ccccc1 (stereo unspecified) | 0.1 | 60* | 5 | 87* | 89 | 5.7*
COC(=O)CCCSc1nccn1-c1ccccc1 | 1.1 | 3 | 12 | -6 | 15 | 6*
COc1ccccc1CNc1nc(Nc2ccc(C)cc2C)c2sccc2n1 | nt | 15 | nt | nt | nt | nt
CCOC(=O)c1cnc(-n2nc(C)cc2C)nc1N(C)C | 0.2 | 50* | 44 | 80* | 50 | 2.1
N/C(CSc1ccc(Cl)cc1)=N\NC(=O)c1ccncc1 | 1 | -4 | 29 | -3 | 4 | 0.93
SMILES | FLuc act counter | TRAIL sens C8 | PPC-1+TRAIL kill | FLuc inhib CS | APP 5'UTR act | NF-kB expr up
CC[C@@H](C)[C@H](CN[C@H](CNC)C(C)C)NC[C@@H](C)c1ccc(CC(C)C)cc1 | nt | 64* | nt | nt | nt | nt
COc1ccccc1N(CC(=O)N/N=C/c1c(O)ccc2ccccc12)S(C)(=O)=O | 1 | 52* | 36 | -3 | -37 | 2.9
c1ccc(CN2CCN(c3cnc4ccccc4n3)CC2)cc1 | nt | -13 | nt | nt | nt | nt
O=C1/C(=C/c2ccccc2)CN(C(=O)CCN2CCOCC2)C/C1=C\c1ccccc1 | nt | 56* | nt | nt | nt | nt
O=C(O)c1ncc(-c2ccccc2)cn1 | 1 | -2 | 0 | -4 | 5 | 0.98
CN(C)c1ccc(N=Nc2ccccc2C(=O)OCC(=O)NCC2CCCCC2)cc1 | 0.5 | 22 | 18 | 48 | 22 | 1.2
Brc1ccc(NC2=Nc3ccccc3CC2)cc1 | 0.9 | 4 | 9 | 10 | 99 | 4.7*
O=c1oc(-c2cc3ccccc3o2)nc2sc3c(c12)CCCC3 | 0.6 | -4 | 11 | 35 | 226* | 1.2
COC(=O)c1ccc(-c2nc3cc(Cl)c(N)cc3s2)cc1 | 0.2 | 83* | 33 | 85* | 142* | 1.6
Oc1c(N=Nc2nn[nH]n2)ccc2ccccc12 | nt | 45 | nt | nt | nt | nt
C(=N\Nc1nc(-c2ccccc2)cs1)/c1ccco1 | 0.7 | 12 | 23 | 26 | 156* | 5.2*
Cc1cc(C)n(-c2nc(N(c3ccccc3)c3ccccc3)nc(-n3nc(C)cc3C)n2)n1 | 1 | 76* | -2 | -4 | -4 | 0.66
CC(C)(C)c1ccc(C(=O)NCCc2ccccc2)cc1 | nt | 40 | nt | nt | nt | nt
O=C(NC1=NCCS1)c1ccc(-c2ccc(Cl)cc2)o1 | 0.3 | 43 | 29 | 66* | 119 | 4.6*
CC1CCN(S(=O)(=O)c2ccc3ncn(CC(=O)N4CCN(C)CC4)c(=O)c3c2)CC1 | 1 | 9 | -11 | -4 | 4 | 0.89
COc1ccc(S(=O)(=O)NNC(=O)Cc2csc(C)n2)cc1[N+](=O)[O-] | nt | -3 | nt | nt | nt | nt
Cc1ccc(CNC(=O)C(=O)NCC2CCCN2S(=O)(=O)c2cc(C)ccc2C)cc1 (stereo unspecified) | nt | 12 | nt | nt | nt | nt
COc1ccc(C(=O)N/N=C/c2cccc3cccnc23)cc1 | 0.4 | 13 | 32 | 59* | 19 | 1.1
CC1=C(C(=O)N(C)C)CC(CC(=O)NCCN2CCOCC2)C(=O)N1CCCN1CCCC1=O (stereo unspecified) | nt | 55* | nt | nt | nt | nt
Cc1ccc(NC(=O)Cn2c(O)c(N=NC(=O)c3cc4ccccc4cc3O)c3ccccc32)cc1 | 0.9 | 70* | 5 | 14 | -4 | 1.1
Cc1ccc(S(=O)(=O)N(C)C)cc1NC(=O)COC(=O)c1ccc(Cl)cc1 | 1 | -5 | 8 | -3 | 1 | 1.1
Cc1ccc(NC(=O)COc2ccccc2C=O)cc1Cl | 0.8 | -12 | 12 | 21 | 154* | 6.8*
O=C(N/N=C/c1ccncc1)c1cccc(NC(=O)c2ccc(Cl)cc2)c1 | 1 | -8 | 9 | 0 | 17 | 0.82
CC1(C(=O)NS(=O)(=O)c2cccs2)CCN1C(=O)c1ccccc1CCc1ccccc1 (stereo unspecified) | nt | -11 | nt | nt | nt | nt

Screens (PubChem)
